ChEMBL document CHEMBL1122932, “Metabolism of phencyclidine. The role of the carbinolamine intermediate in the formation of lactam and amino acid metabolites of nitrogen heterocycles” (J Med Chem, 1985)

Columns and labels:
Type in all cases: ADME
Mus musculus [1] = species on record: Mus musculus; experiment: In vitro level of metabolite in mice liver microsomes at 0 hours; ND is Not Detected (< 8 ug/vessel)
In short: (§1)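 Time-zero control: the reaction was stopped right after phencyclidine was added to the mouse (male ICR) liver 12500g supernatant plus NADP-regenerating cofactor mix. Metabolites were quantified by GLC or HPLC with internal standards (N-benzylphenylalanine or ketamine), using calibration curves from spiked microsomal mixtures.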

Mus musculus [2] = species on record: Mus musculus; experiment: In vitro level of metabolite in mice liver microsomes at 1 hour
In short: (§2)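 12500g liver supernatant from 10 male ICR mice (homogenized in ice-cold pH 7.4 Tris with 0.15 M KCl; stored -70 °C, used within 15 h). Incubated with phencyclidine and NADP/glucose 6-phosphate/nicotinamide/MgSO4 cofactor at 37 °C, 120 osc/min, 100% O2. Metabolites measured by GLC (N-benzylphenylalanine internal standard, nitrogen detector) or HPLC (ketamine internal standard), calibrated by spiking microsomal blanks.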

Mus musculus [3] = species on record: Mus musculus; experiment: In vitro level of metabolite in mice liver microsomes at 2 hours; in short: as §2
Mus musculus [4] = species on record: Mus musculus; experiment: In vitro level of metabolite in mice liver microsomes at 3 hours (heat inactivated control); ND is Not Detected (< 8 ug/ vessel)
In short: (§3)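 Control in which mouse (male ICR) liver 12500g supernatant was heat-inactivated before phencyclidine and cofactors were added. It was then incubated at 37 °C under 100% O2 with shaking alongside the test samples. Metabolites were quantified by GLC or HPLC against internal standards (N-benzylphenylalanine or ketamine), calibrated by spiking.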

Mus musculus [5] = species on record: Mus musculus; experiment: In vitro level of metabolite in mice liver microsomes at 3 hours; in short: as §2
Mus musculus [6] = species on record: Mus musculus; experiment: In vitro level of metabolite in mice liver microsomes at 0 hours; ND is […] (< 2 ug/vessel); in short: as §1
Mus musculus [7] = species on record: Mus musculus; experiment: In vitro level of metabolite in mice liver microsomes at 3 hours (heat inactivated control); ND is Not Detected (< 2 ug/vessel); in short: as §3
Mus musculus [8] = species on record: Mus musculus; experiment: In vitro level of metabolite in mice liver microsomes at 1 hour; ND is Not Detected (< 8 ug/vessel); in short: as §2
Mus musculus [9] = species on record: Mus musculus; experiment: In vitro level of metabolite in mice liver microsomes at 2 hours; ND is Not Detected (< 8 ug/vessel); in short: as §2
Mus musculus [10] = species on record: Mus musculus; experiment: In vitro level of metabolite in mice liver microsomes at 3 hours (heat inactivated control); ND is Not Detected (< 8 ug/vessel); in short: as §3
Mus musculus [11] = species on record: Mus musculus; experiment: In vitro level of metabolite in mice liver microsomes at 3 hours; ND is Not Detected (< 8 ug/vessel); in short: as §2

Row | SMILES | Metabolite levels (Mus musculus [1]) | Metabolite levels (Mus musculus [2]) [µg] | Metabolite levels (Mus musculus [3]) [µg] | Metabolite levels (Mus musculus [4]) | Metabolite levels (Mus musculus [5]) [µg] | Metabolite levels (Mus musculus [6]) | Metabolite levels (Mus musculus [7]) | Metabolite levels (Mus musculus [8]) | Metabolite levels (Mus musculus [9]) | Metabolite levels (Mus musculus [10]) | Metabolite levels (Mus musculus [11])
1 | Cl.O=C(O)CCCCNC1(c2ccccc2)CCCCC1 | Not detected | 110 | 123 | Not detected | 135 |  |  |  |  |  | 
2 | OCCCCCNC1(c2ccccc2)CCCCC1 |  | 2.8 | 2.4 |  | 1.4 | Not detected | Not detected |  |  |  | 
3 | O=C1CCCCN1C1(c2ccccc2)CCCCC1 | Not detected |  |  |  |  |  |  | Not detected | Not detected | Not detected | Not detected
4 | OC1CCN(C2(c3ccccc3)CCCCC2)CC1 |  | 9.3 | 9.2 |  | 10.3 |  |  |  |  |  | 
